Activity calls are given as the source filed them.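 How the source made its calls, unless noted: active means viability at or under a set limit in both replicates, limit being median viability minus 3 SD (cut at about 48% in these data, passing the limit was not always enough); inconclusive means at or under the limit in just one replicate; inactive means at or above the limit in both replicates.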
What was measured:
[1] = Her2 expression decrease, cell viability multiplex – SKBR3 breast tumor cells, AlphaScreen, ATP viability, primary screen (AID 461;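 active means Her2 level under about 52% in both replicate screens, with viability over 70% of control, limit read from the data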;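 on Her2 level: lower value means less Her2 protein in the cells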;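 on viability: percent of carrier control wells set as 100% viability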); details: SKBR3 Her2 protein level, 18-24 h, measured here: SKBR3 viability, ATP luminescence, at 10 µM
[2] = target: Receptor tyrosine-protein kinase erbB-2 (Homo sapiens) (UniProt P04626); assay: as above; details: 18-24 h, at 10 µM, stronger effect = lower value
Sequence of Receptor tyrosine-protein kinase erbB-2 (Homo sapiens) (P04626 whole entry, looked up): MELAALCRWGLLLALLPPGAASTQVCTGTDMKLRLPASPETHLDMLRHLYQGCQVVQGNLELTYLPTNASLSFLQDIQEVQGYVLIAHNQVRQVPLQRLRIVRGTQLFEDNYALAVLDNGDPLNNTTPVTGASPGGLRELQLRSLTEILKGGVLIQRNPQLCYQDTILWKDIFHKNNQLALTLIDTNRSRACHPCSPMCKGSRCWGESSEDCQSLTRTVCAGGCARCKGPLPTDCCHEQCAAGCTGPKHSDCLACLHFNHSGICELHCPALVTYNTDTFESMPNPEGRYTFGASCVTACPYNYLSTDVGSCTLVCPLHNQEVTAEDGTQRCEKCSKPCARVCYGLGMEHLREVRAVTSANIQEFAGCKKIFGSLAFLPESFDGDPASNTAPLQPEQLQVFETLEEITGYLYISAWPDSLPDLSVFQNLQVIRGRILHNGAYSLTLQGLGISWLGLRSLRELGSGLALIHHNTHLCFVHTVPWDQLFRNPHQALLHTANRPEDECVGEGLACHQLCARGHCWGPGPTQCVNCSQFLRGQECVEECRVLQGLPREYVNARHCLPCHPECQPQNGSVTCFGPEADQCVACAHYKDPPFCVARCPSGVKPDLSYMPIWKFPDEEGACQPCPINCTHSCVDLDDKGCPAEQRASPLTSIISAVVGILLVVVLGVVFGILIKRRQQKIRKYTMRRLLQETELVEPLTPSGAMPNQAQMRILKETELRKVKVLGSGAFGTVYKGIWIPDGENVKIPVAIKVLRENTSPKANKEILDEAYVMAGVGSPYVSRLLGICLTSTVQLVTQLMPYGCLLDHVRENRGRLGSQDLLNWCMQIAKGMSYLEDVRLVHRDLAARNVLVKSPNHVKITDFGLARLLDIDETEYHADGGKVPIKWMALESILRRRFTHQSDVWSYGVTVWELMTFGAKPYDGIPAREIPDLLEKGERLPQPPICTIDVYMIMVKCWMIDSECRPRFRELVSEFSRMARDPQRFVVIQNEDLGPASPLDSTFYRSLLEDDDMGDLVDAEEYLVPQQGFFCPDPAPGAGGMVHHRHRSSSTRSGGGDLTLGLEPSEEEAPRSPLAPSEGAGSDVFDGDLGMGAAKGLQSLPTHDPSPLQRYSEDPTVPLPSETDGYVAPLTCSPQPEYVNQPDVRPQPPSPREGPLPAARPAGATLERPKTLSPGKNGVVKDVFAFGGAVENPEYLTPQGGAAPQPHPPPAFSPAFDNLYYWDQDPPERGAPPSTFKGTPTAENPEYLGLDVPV

[3] = reduced viability of SK-BR-3 breast cancer cells – cell-based, 24 h, human, pilot screen (AID 572;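 active means viability at or below 10% of carrier control in both of two separate runs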;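 further: compound exposure lasted between 18 and 24 h rather than exactly 24 h; 100% = carrier-treated control wells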); details: SK-BR-3 viability, CellTiter-Glo luminescence, at 10 µM, stronger effect = lower value
[4] = HUVEC growth inhibition – cell-based, human, primary screen (AID 575;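 active means viability at or below 30% in both replicate assays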;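 further: 100% = median of untreated cell wells with 0.1% DMSO on each plate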); details: HUVEC proliferation, CellTiter-Glo luminescence, 72 h; at 10 µM; stronger effect = lower value
How it was run: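 material = primary HUVEC, no more than 12 passages | input = 1250 cells per well | controls = vehicle and MePR control wells | measured by = CTG luminescence | times = 72 h compound incubation | format = collagen-coated 384-well format | read-out = % viability vs DMSO wells | doses = single 10 µM dose, 0.1% DMSO, from 5x medium stock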

[5] = H69AR cell proliferation blockers – human, duplicate replicates, primary screen (AID 580); details: H69AR lung tumor cells viability, ATP luminescence, 72 h; at 10 µM; stronger effect = lower value;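 further: 100% = mean luminescence of untreated wells and 0% = no signal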
[6] = MRP1 drug-resistance reversers in H69AR cells – cell-based, doxorubicin co-treatment, pilot screen (AID 601;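 active means viability loss from added drug above about 55%, and viability with drug at most 40%, in both replicates, limit read from the data, passing the limit was not always enough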); details: CellTiter-Glo, 72 h, at 10 µM; for differential viability (reversal): stronger effect = higher value
[7] = yeast transport mutant growth inhibition pilot in 384-well plates, post-Golgi transport modulator project (AID 636; in the data active means inhibition above about 31%); details: absorbance 615 nm, about 18 h, stronger effect = higher value
[8] = growth suppression of yeast trafficking mutant, preliminary HTS, modulators of trafficking downstream of Golgi apparatus project, 1536-format plate, OD 615 nm (AID 637; in the data active means inhibition above about 30%); details: yeast transport mutant growth, absorbance 615 nm, 18 h; stronger effect = higher value
[9] = H69AR cells + 2 uM doxorubicin, measured here: viability with 2 uM doxorubicin, stronger effect = lower value
[10] = H69AR cells, compound alone cytotoxicity

SMILES	viability [1] [%]	Her2 level [2]	viability [3]	viability [4]	viability [5]	differential viability (reversal) ([6]; H69AR cells + 2 uM doxorubicin)	viability [6, 9] [%]	viability [6, 10] [%]	inhibition [7]	inhibition [8]
O=C(O)CCc1ccc(-c2ccc(Br)cc2)n1CC(=O)O	102	102% (inactive)	102% (inactive)	91.9% (inactive)	101% (inactive)	2.92% (inactive)	98	101	-0.51% (inactive)	-3.67% (inactive)
C#CCN1C(=O)C(O)(CC(=O)c2cccc(OC)c2)c2ccccc21 (stereo not given)	100	84% (inactive)	100% (inactive)	93.3% (inactive)	21.7% (active)	-16.6% (inactive)	38.3	21.7	-7.03% (inactive)	1.67% (inactive)
CCCCOC(=O)n1c(SCC(=O)N(CC)CC)nc2ccccc21	86	97.5% (inactive)	86% (inactive)	81.8% (inactive)	91.4% (inactive)	1.75% (inactive)	89.6	91.4	-1.82% (inactive)	-4.29% (inactive)
O=C(O)CC1CCCC(c2ccccc2)C1=O (stereo not given)	97	110% (inactive)	97% (inactive)	108% (inactive)	99.6% (inactive)	6.58% (inactive)	93	99.6	-6.4% (inactive)	-9.35% (inactive)
CSc1nc(NC(C)(C)C)nc(Oc2ccc(=O)[nH]n2)n1	101	93.5% (inactive)	101% (inactive)	107% (inactive)	92.1% (inactive)	0.405% (inactive)	91.7	92.1	-3.82% (inactive)	2.46% (inactive)
COc1ccc(OC)c(C2=Nn3c(nnc3C3CCCCC3)SC2)c1	94	104% (inactive)	94% (inactive)	75.4% (inactive)	78.1% (inactive)	0.07% (inactive)	78	78.1	5.92% (inactive)	3.06% (inactive)
Cc1nc(NS(=O)(=O)c2ccccc2)sc1NC(=O)OC(C)C	97	106% (inactive)	97% (inactive)	90.3% (inactive)	99.9% (inactive)	1.17% (inactive)	98.7	99.9	-3.29% (inactive)	-12.5% (inactive)
Cc1nc2nc(SCC(=O)NCc3ccco3)nn2c(C)c1Cc1ccccc1	83	108% (inactive)	83% (inactive)	97.3% (inactive)	75.2% (inactive)	-2% (inactive)	77.2	75.2	-5.27% (inactive)	-3% (inactive)
CC(C)OC(=O)CSc1nnc(-c2ccco2)n1N	99.5	112% (inactive)	99.5% (inactive)	90.4% (inactive)	107% (inactive)	14% (inactive)	93.2	107	-5% (inactive)	-5.33% (inactive)
Cn1c(=O)oc2cc(S(=O)(=O)NCCC(=O)N3CCc4ccccc4C3)ccc21	102	87.5% (inactive)	102% (inactive)	96.6% (inactive)	99.3% (inactive)	7.68% (inactive)	91.6	99.3	-8.36% (inactive)	6.19% (inactive)
CCOC(=O)Nc1c(C(=O)OC)[nH]c2cccc(OC)c12	76	112% (inactive)	76% (inactive)	106% (inactive)	104% (inactive)	13% (inactive)	91	104	3.03% (inactive)	9.52% (inactive)
Cc1cccc(Nc2nc3c(c(=O)n(C)c(=O)n3C)n2Cc2ccccc2)c1	122	87% (inactive)	122% (inactive)	93.2% (inactive)	96.6% (inactive)	-0.855% (inactive)	97.5	96.6	-4.32% (inactive)	2.86% (inactive)
Cc1nn(C)cc1NC(=O)CCSc1nc(-c2ccco2)cc(C(F)(F)F)n1	90.5	104% (inactive)	90.5% (inactive)	102% (inactive)	87.3% (inactive)	5.31% (inactive)	81.9	87.3	-4.4% (inactive)	23.9% (inactive)
CSCC[C@@H](Nc1nc(-c2ccccc2)nc2c1oc1ccccc12)C(=O)O	91	75% (inactive)	91% (inactive)	84.2% (inactive)	93.8% (inactive)	-1.28% (inactive)	95.1	93.8	-7.43% (inactive)	-0.82% (inactive)
COc1ccc(CC(NC(C)=O)C(=O)NC2CCN(C(=O)Nc3ccc(C#N)cc3)CC2)cc1OC (stereo not given)	93	91.5% (inactive)	93% (inactive)	117% (inactive)	94.2% (inactive)	-3.13% (inactive)	97.3	94.2	-4.13% (inactive)	2.79% (inactive)
COc1ccc(C(NC(=O)C(C)(C)C)NC(=O)C(C)(C)C)cc1	86	99.5% (inactive)	86% (inactive)	111% (inactive)	91.7% (inactive)	6.21% (inactive)	85.5	91.7	-5.32% (inactive)	-0.32% (inactive)
O=C(C1CC1)N(Cc1ccco1)c1nc(-c2ccccc2)cs1	96.5	108% (inactive)	96.5% (inactive)	81.4% (inactive)	86.4% (inactive)	1.75% (inactive)	84.7	86.4	-5.6% (inactive)	-8.36% (inactive)
Cc1ccc(S(=O)(=O)NC(=O)c2cc(C)n(CCCn3ccnc3)c2C)cc1	101	84% (inactive)	101% (inactive)	94.2% (inactive)	90.7% (inactive)	2.88% (inactive)	87.8	90.7	-7.2% (inactive)	0.82% (inactive)
CCOC(=O)N1CCN(S(=O)(=O)c2cc(Cl)c(OC)cc2Cl)CC1	85	102% (inactive)	85% (inactive)	108% (inactive)	91.1% (inactive)	-0.21% (inactive)	91.3	91.1	-2.24% (inactive)	-4.92% (inactive)
Cn1c(=O)cc(SCC(=O)N2CCOCC2)c2ccc(Cl)cc21	108	99.5% (inactive)	108% (inactive)	76.1% (inactive)	93.2% (inactive)	9.88% (inactive)	83.3	93.2	-2.37% (inactive)	-1.61% (inactive)
CCN(c1ccc(OC)cc1)S(=O)(=O)c1ccc2c(c1)CCN2C(=O)CCC(=O)O	115	97.5% (inactive)	115% (inactive)	88.9% (inactive)	92.4% (inactive)	2.4% (inactive)	90	92.4	-3.55% (inactive)	-2.06% (inactive)
Cc1c(C(=O)OC2CCCCC2)[nH]c2c1C(=O)CC(C)(C)C2	82.5	116% (inactive)	82.5% (inactive)	48.8% (inactive)	78.8% (inactive)	-3.71% (inactive)	82.5	78.8	-3.55% (inactive)	-17.5% (inactive)
CCCn1c(SCC(=O)N2CCc3ccccc3C2)nc2c1c(=O)n(C)c(=O)n2C	78.5	128% (inactive)	78.5% (inactive)	91.2% (inactive)	84.9% (inactive)	2.96% (inactive)	81.9	84.9	0.26% (inactive)	9% (inactive)
CCOC(=O)CSc1nnc(-c2cccnc2)n1Cc1ccccc1	91.5	108% (inactive)	91.5% (inactive)	106% (inactive)	96.4% (inactive)	0.125% (inactive)	96.2	96.4	1.45% (inactive)	-12.3% (inactive)
CCCCCOC(=O)C1=C(C)N(C)C(=O)NC1c1cc(Br)c(O)c(OC)c1 (stereo not given)	114	106% (inactive)	114% (inactive)	72.7% (inactive)	83.2% (inactive)	-3.32% (inactive)	86.5	83.2	-7.14% (inactive)	-7.62% (inactive)
C=CCc1cccc2cc(C(=O)NCc3cccnc3)c(=O)oc12	97.5	112% (inactive)	97.5% (inactive)	95% (inactive)	95% (inactive)	4.88% (inactive)	90.1	95	-0.52% (inactive)	-9.33% (inactive)
Cn1c(=O)[nH]c2cc3ccccc3cc21	118	94% (inactive)	118% (inactive)	26.6% (active)	95.6% (inactive)	16.5% (inactive)	79.1	95.6	-6.05% (inactive)	-0.73% (inactive)
S=C(c1cccs1)N1CCCC1	90.5	110% (inactive)	90.5% (inactive)	96.7% (inactive)	100% (inactive)	11.2% (inactive)	89.3	100	0.52% (inactive)	-8.52% (inactive)
COc1cccc(NC(=O)CSc2nnc(-c3cc(-c4ccccn4)nc4ccccc34)o2)c1	94.5	85% (inactive)	94.5% (inactive)	81% (inactive)	76.4% (inactive)	-3.28% (inactive)	79.7	76.4	-1.22% (inactive)	-4.6% (inactive)
